The test system of series [1] is SK-OV-3. The series is described as follows: Cytotoxicity against human SKOV3 cells assessed as reduction in cell viability incubated for 48 hrs by SRB assay. It counts as functional. Conditions: SK-OV-3, 48 h. In a few lines: (§1)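 Cells from ATCC, plated at 7000–8000 cells/well in DMEM with 5% FBS and 1% gentamicin and left 24 h at 37 °C, 5% CO2. Compounds from a 10 mg mL–1 DMSO stock were serially diluted and added for 48 h. Cells were fixed with TCA (10% final), stained with SRB, and the dye solubilized in 10 mM Tris. A540 was normalized to A630, and GI50 was taken as 50% reduction in net protein increase.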
Background: The SRB assay estimates cell density from bound dye.

Series [2] concerns DU-145. Description: Cytotoxicity against human DU145 cells assessed as reduction in cell viability incubated for 48 hrs by SRB assay. The following applies: DU-145, 48 h. It counts as functional. In a few lines: as §1
The test system of series [3] is NCI-H460. The series is described as follows: Cytotoxicity against human NCI-H460 cells assessed as reduction in cell viability incubated for 48 hrs by SRB assay. Conditions: NCI-H460, 48 h. It counts as functional. In a few lines: as §1
Series [4] has as its target Tubulin. Description: Inhibition of tubulin polymerization (unknown origin) incubated for 10 mins by spectrophotometry. It counts as protein-complex assay, Homo sapiens.
For series [5], the system named is HUVEC. The series is described as follows: Cytotoxicity against HUVEC assessed as reduction in cell viability incubated for 48 hrs by SRB assay. Conditions: human. It is filed as cell-based. In a few lines:
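HUVECs were grown in M200 with VEGF kit supplements in collagen I coated flasks, then plated at 9000 cells/well and given 48 h to attach. Compounds were added as 10-fold serial dilutions in M200 with LSGS kit, 1% gentamicin and 1% amphotericin B. Growth was read by SRB assay, and GI50 was taken as the concentration inhibiting growth by 50%.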

A short description of series [6]: Selectivity index, ratio of GI50 for HUVEC to GI50 for human NCI-H460 cells. It counts as toxicity. The following applies: HUVEC versus NCI-H460 cells, read-out: RatioGI50.
The nature of series [7]: Selectivity index, ratio of GI50 for HUVEC to GI50 for human SKOV3 cells. It is filed as toxicity. Conditions: HUVEC versus SKOV3 cells, read-out: RatioGI50.
Series [8] can be described thus: Selectivity index, ratio of GI50 for HUVEC to GI50 for human DU145 cells. It counts as toxicity. The following applies: HUVEC versus DU145 cells, read-out: RatioGI50.
Series [9] has as its target Tubulin (Homo sapiens) (UniProt P68371+Q9H4B7+P0DPH7+P68366+Q13509+Q71U36+P04350+Q3ZCM7+P07437+P68363+Q9BQE3+Q6PEY2+Q13885+Q9BVA1+Q9BUF5). Description: Inhibition of [3H]colchicine binding to tubulin (unknown origin) at 5 uM incubated for 10 mins by scintillation counting method relative to control. It is filed as protein-complex assay.

Molecules are shown by their SMILES. A value given as a limit tells only on which side of the number the result lay.

The values below come from ChEMBL document CHEMBL4373643, “Synthesis and biological evaluation of structurally diverse α-conformationally restricted chalcones and related analogues” (Medchemcomm, 2019).

Take `COc1cc(/C=C2\CCc3c(ccc(OC)c3[N+](=O)[O-])C2=O)cc(OC)c1OC`: the GI50 (as a rule, the concentration that inhibits growth by half) turned out to be 23.5 µM in series [1], 37.6 µM in [2] and 36.3 µM in series [3]. Moreover, the IC50 (in general, the concentration needed to halve the response being measured) in series [4] was > 20 µM.

As for `COc1ccc2c(c1Br)CCC/C(=C\c1cc(OC)c(OC)c(OC)c1)C2=O`, the GI50 stood at 8.5 µM in [1], 9.91 µM in series [2] and 4.44 µM in series [3]. Besides, the IC50 in series [4] was > 20 µM.

On to `COc1cc(Cc2ccc3c(O)c(OC)ccc3c2O)cc(OC)c1OC`, for which the GI50 in series [1] came to 21.9 µM; in [2], 23.4 µM; in series [3], 24.4 µM.

Regarding `COc1cccc2c1C(=O)c1c(O)c3c(c(O)c1C2=O)C[C@@](O)(C(=O)CO)C[C@@H]3O[C@H]1C[C@H](N)[C@H](O)[C@H](C)O1` [DOXORUBICIN], the GI50 in series [1] was 0.0875 µM; in [2] it was 0.108 µM; in [3], 0.0547 µM.

Regarding `COc1ccc2c(c1)CCC/C(=C\c1cc(OC)c(OC)c(OC)c1)C2=O`, the GI50 was determined as 12 µM in series [1], 9.71 µM in series [2] and 6.57 µM in series [3]. Besides, the IC50 in series [4] is > 20 µM.

As to `COc1ccc2c(c1Br)CCC(=C\c1cc(OC)c(OC)c(OC)c1)/C2=N\O`, the values for the GI50 in series [1], in series [2] and in [3] were 80.1 µM, 50.1 µM and 47 µM, respectively. For the same molecule, the IC50 in series [4] is > 20 µM.

Turning to `COc1ccc2c(c1O)CC/C(=C\c1cc(OC)c(OC)c(OC)c1)C2=O`, the GI50 is 6.29 µM in series [1], 5.49 µM in series [2] and 6.44 µM in series [3]. In series [5], the Activity result is recorded as “Toxic”. Besides, the IC50 in series [4] was > 20 µM.

As to `COc1ccc2c(c1)CC/C(=C\c1cc(OC)c(OC)c(OC)c1)C2=O`, the GI50 stood at 40.3 µM in series [1], 22.6 µM in series [2] and 22.4 µM in series [3]. For the same molecule, the IC50 in [4] was > 20 µM.

Turning to `COc1cc(Cc2ccc3c(Br)c(OC)ccc3c2O)cc(OC)c1OC`, the figures for the GI50 in series [1], in series [2] and in [3] were 18.3 µM, 6.17 µM and 5.92 µM, respectively.

For `COc1ccc(/C=C\c2cc(OC)c(OC)c(OC)c2)cc1O` [COMBRETASTATIN A4], the GI50 amounted to 0.00506 µM in [1], 0.00602 µM in series [2] and 0.005 µM in series [3].

Regarding `COc1ccc2c(O)c(Cc3cc(OC)c(OC)c(OC)c3)ccc2c1`, the GI50 is 7.5 µM in series [1], 8.84 µM in series [2] and 13.4 µM in [3]. Moreover, the Activity result in [5] was “Toxic”. The IC50 in series [4] was found to be 17 µM.

Regarding `COc1ccc2c(c1)CC[C@H]1[C@H](c3cc(OC)c(OC)c(OC)c3)[C@@H]21`, the GI50 in [1] was 54.5 µM; in series [2], 41.1 µM; in series [3], 38.8 µM. Also, the IC50 in series [4] is > 20 µM.

Regarding `COc1cc(Cc2ccc3c(N)c(OC)ccc3c2O)cc(OC)c1OC`, the GI50 in series [1] is 16.4 µM; in [2], 49.7 µM; in series [3] it was 65.2 µM.

Take `COc1ccc2c(c1C#N)CC/C(=C\c1cc(OC)c(OC)c(OC)c1)C2=O`: the GI50 was 33.3 µM in [1], 57.2 µM in series [2] and 44.4 µM in series [3]. The IC50 in series [4] is > 20 µM.

With `COc1ccc2c(c1O)CCC/C(=C\c1cc(OC)c(OC)c(OC)c1)C2=O`, the GI50 in series [1] was 0.941 µM; in series [2] it was 0.456 µM; in series [3], 0.635 µM. Also, the Activity entry in series [5] was “Non-Toxic”. The selectivity ratio in series [6], in series [7] and in [8] was 10 each time. In addition, the inhibition (in general, the relative decrease from the control value, in per cent) in series [9] was determined as 14%. Moreover, in series [4], the IC50 is > 20 µM.

In the case of `COc1cc(Cc2ccc3c([N+](=O)[O-])c(OC)ccc3c2O)cc(OC)c1OC`, the values for the GI50 in series [1], in series [2] and in [3] were 21 µM, 18.6 µM and 22.9 µM, respectively.

With `COc1ccc2c(c1Br)CC/C(=C\c1cc(OC)c(OC)c(OC)c1)C2=O`, the GI50 in series [1] is 29.6 µM; in series [2] it was 27.6 µM; in [3] it was 22.6 µM. The IC50 in [4] was > 20 µM.

In the case of `CC(=O)O[C@H]1C(=O)[C@@]2(C)[C@H]([C@H](OC(=O)c3ccccc3)[C@]3(O)C[C@H](OC(=O)[C@H](O)[C@@H](NC(=O)c4ccccc4)c4ccccc4)C(C)=C1C3(C)C)[C@]1(OC(C)=O)CO[C@@H]1C[C@@H]2O` [PACLITAXEL], the concentration for 50% growth inhibition (GI50) was 0.00136 µM in series [1], 0.00152 µM in [2] and 0.00165 µM in series [3].

Regarding `COc1ccc2c(c1N)CC/C(=C\c1cc(OC)c(OC)c(OC)c1)C2=O`, the GI50 was > 135 µM in series [1], 32.4 µM in series [2] and 46.4 µM in [3]. Besides, the Activity result in [5] is given as “Toxic”. Also, the IC50 in series [4] was > 20 µM.

With `COc1ccc2c(c1N)CCC/C(=C\c1cc(OC)c(OC)c(OC)c1)C2=O`, the GI50 worked out at 0.936 µM in series [1], 0.237 µM in series [2] and 0.733 µM in [3]. Besides, the Activity result in series [5] is recorded as “Non-Toxic”. Further, the selectivity ratio in series [6], in [7] and in series [8] was 100 each time. The same molecule registered an inhibition in series [9] of 0.34%. In addition, the IC50 in series [4] was > 20 µM.

For `COc1ccc2c(c1Br)CC[C@H]1[C@H](c3cc(OC)c(OC)c(OC)c3)[C@@H]21`, the values for the GI50 in series [1], in series [2] and in [3] were 108 µM, 61.5 µM and 59.2 µM, respectively. The IC50 in [4] was > 20 µM.

In the case of `COc1cc(/C=C2\CCCc3c(ccc(OC)c3[N+](=O)[O-])C2=O)cc(OC)c1OC`, the GI50 worked out at 16.1 µM in series [1], 5.94 µM in series [2] and 5.96 µM in series [3]. Besides, in series [4], the IC50 is > 20 µM.

`COc1ccc2c(c1O)CCC(=C\c1cc(OC)c(OC)c(OC)c1)/C2=N\O`: the values for the GI50 in [1], in series [2] and in series [3] were 38.2 µM, 23.9 µM and 22.8 µM, respectively. In addition, the IC50 in series [4] is > 20 µM.
